System: Mus musculus
Assay: Biodistribution in tumor of C57BL/6 mouse xenografted with mouse B16F10 cells at 3.7 MBq, iv after 2 hrs by gamma-scintillation counting analysis
Type: ADME, organism-based, Neoplasm, B16-F10
Settings: in vivo
In short: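 1.0 × 10^6 B16F10 cells in PBS injected subcutaneously into the right shoulder of C57BL/6 mice, grown to 0.5 cm (~10 day). Tail-vein injection of about 3.7 MBq (100 μCi) 18F probe in PBS (0.1 M, pH 7.4). Killed at 1.0 or 2.0 h p.i. (n = 4 per group). Tissues excised, weighed and gamma-counted; uptake expressed as %ID/g, mean ± SD.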

Drug uptake: 5.94 % ID/g
Structure (SMILES): CCN(CC)CCNC(=O)c1ccc([18F])cc1

From ChEMBL document CHEMBL2311435, “Development of 18F-labeled picolinamide probes for PET imaging of malignant melanoma” (J Med Chem, 2013)
